Test results: ChEMBL document CHEMBL1129267, “Aryl 1-but-3-ynyl-4-phenyl-1,2,3,6-tetrahydropyridines as potential antipsychotic agents: synthesis and structure-activity relationships” (J Med Chem, 1996)

Legend:
Mus musculus [1] = experiment: (§1) Compound was tested for the inhibition of locomotor activity (LMA)by administering Intraperitoneally in mouse.; type: functional; settings: ip
Summary of the method: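 Mice dosed ip, then tested immediately for 1 h in darkened cylindrical photobeam chambers. Percent inhibition of locomotor activity relative to vehicle-treated animals; ED50 derived from three to six doses, n = 6-18 animals/dose.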

D(2) dopamine receptor [2] = molecular target: T1, D(2) dopamine receptor (Rattus norvegicus, UniProt P61169); experiment: Binding affinity at Dopamine receptor D2 in rat striatal membrane by [3H]spiperone displacement.; type: cell membranes, Striatum
Summary of the method: (§2)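 Rat striatal membranes; [³H]spiperone 0.2 nM final; nonspecific binding defined with (+)-butaclamol 1.0 µM final. Four to six concentrations, each run in triplicate; Ki obtained by nonlinear regression analysis.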

Rattus norvegicus [3] = experiment: In vivo inhibition of locomotor activity in the rat following p.o. administration.; type: functional; settings: po
D(1A) dopamine receptor [4] = molecular target: T2, D(1A) dopamine receptor (Rattus norvegicus, UniProt P18901); experiment: Binding affinity against dopamine receptor D1 using radioligand ([3H]-SCH 23390) binding assay
D(2) dopamine receptor [5] = molecular target: T3, D(2) dopamine receptor (Homo sapiens, UniProt P14416); experiment: Compound was evaluated […] for Dopamine receptor D2 mitogenesis. [3H]thymidine incorporation in CHO p-5 cells expressing human D2 receptors.; type: organism-based
Summary of the method: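 CHO p-5 cells transfected with human D2L receptor are grown 2 days at 37 °C in medium with 10% calf serum, then rinsed and put in serum-free medium. Compound (in water) is added for 16-17 h, then [³H]thymidine (1 µCi/well) for 4 h. Cells are harvested and counted. Maximal effect is given as % of quinpirole (100%).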

[6] = molecular target: T4, 5-hydroxytryptamine receptor 1A (Rattus norvegicus, UniProt P19327); experiment: (§3) Binding affinity against serotonin 5-hydroxytryptamine 1A receptor using radioligand [3H]8-OH-DPAT binding assay
T4 sequence (P19327 whole entry): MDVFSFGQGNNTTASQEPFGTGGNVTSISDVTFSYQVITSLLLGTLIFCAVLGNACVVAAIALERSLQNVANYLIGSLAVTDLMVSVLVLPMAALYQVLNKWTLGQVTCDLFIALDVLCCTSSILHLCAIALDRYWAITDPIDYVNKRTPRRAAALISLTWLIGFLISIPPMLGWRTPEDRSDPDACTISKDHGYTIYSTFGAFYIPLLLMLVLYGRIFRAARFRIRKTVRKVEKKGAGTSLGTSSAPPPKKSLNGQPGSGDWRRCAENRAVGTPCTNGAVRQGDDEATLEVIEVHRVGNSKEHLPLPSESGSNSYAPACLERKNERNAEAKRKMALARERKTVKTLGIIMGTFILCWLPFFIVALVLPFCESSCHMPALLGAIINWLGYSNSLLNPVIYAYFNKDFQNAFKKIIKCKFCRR
Summary of the method: (§4)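 Rat hippocampal membranes labelled with [³H]-8-OH-DPAT (0.4 nM final); nonspecific binding with 8-OH-DPAT (1 µM).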

D(2) dopamine receptor [7] = molecular target: T1, D(2) dopamine receptor; experiment: Binding affinity against Dopamine receptor D2 in CHO-K1 cells using radioligand [3H]NPA binding assay; type: cell-based
D(2) dopamine receptor [8] = molecular target: T1, D(2) dopamine receptor; experiment: Compound was evaluated for their affinity against dopamine receptor D2 by displacing [3H]-spiperone in rat striatal membrane; type: cell membranes, Striatum; summary of the method: as §2
[9] = molecular target: T5, Adrenergic receptor alpha-1 (Rattus norvegicus, UniProt P15823+P23944+P43140); experiment: Binding affinity against Alpha-1 adrenergic receptor using radioligand [3H]prazosin binding assay.; type: protein assay
T5 sequence (P15823 whole entry): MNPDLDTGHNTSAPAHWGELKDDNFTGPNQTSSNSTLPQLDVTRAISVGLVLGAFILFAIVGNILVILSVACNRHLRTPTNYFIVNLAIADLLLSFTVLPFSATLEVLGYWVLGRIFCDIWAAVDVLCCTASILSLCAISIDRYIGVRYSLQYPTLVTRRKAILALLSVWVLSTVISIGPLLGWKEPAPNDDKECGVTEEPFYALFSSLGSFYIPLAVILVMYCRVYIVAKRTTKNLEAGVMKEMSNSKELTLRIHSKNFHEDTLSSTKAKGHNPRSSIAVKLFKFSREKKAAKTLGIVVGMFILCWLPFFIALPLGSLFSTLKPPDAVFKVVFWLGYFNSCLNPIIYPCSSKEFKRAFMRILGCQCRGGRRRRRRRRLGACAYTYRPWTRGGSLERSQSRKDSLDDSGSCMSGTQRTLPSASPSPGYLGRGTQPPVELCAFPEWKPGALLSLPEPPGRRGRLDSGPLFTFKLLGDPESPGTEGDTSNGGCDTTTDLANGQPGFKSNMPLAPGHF
T5 sequence (P23944 whole entry): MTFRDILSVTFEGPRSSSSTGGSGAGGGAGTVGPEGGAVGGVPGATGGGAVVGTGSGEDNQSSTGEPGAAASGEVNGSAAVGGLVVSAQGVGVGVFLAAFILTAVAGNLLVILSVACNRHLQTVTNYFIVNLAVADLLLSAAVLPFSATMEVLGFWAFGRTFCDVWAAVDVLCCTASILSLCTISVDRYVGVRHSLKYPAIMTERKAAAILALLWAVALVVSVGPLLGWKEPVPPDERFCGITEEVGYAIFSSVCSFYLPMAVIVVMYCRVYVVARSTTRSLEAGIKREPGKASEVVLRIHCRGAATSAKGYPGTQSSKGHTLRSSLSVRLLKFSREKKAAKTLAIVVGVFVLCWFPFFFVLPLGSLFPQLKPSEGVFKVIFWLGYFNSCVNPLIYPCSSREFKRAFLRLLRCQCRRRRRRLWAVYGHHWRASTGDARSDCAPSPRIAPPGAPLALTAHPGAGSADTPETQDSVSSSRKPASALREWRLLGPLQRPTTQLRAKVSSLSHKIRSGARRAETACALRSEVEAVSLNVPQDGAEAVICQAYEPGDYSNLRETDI
T5 sequence (P43140 whole entry): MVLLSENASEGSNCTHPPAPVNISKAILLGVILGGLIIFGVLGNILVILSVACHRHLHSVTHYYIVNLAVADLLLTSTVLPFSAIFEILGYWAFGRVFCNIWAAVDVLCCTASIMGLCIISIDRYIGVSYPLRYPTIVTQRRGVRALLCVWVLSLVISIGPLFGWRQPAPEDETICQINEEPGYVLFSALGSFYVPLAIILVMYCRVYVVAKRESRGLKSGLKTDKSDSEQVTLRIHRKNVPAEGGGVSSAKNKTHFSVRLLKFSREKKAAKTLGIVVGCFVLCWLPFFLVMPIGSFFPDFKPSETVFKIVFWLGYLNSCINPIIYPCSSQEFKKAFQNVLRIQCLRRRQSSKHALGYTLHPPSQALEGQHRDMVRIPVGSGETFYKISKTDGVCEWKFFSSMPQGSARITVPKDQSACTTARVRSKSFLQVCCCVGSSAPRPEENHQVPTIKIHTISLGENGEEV
Summary of the method: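 Inhibition of [³H]prazosin (0.1 nM final) binding in rat cortex membranes; phentolamine (10 µM final) defines nonspecific binding.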

Rattus norvegicus [10] = experiment: Compound was tested for the inhibition of locomotor activity (LMA)by administering orally in rat; type: functional; settings: po
Summary of the method: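 Rats dosed orally 1 h before a 30 min test in darkened cylindrical photobeam chambers. Percent inhibition of locomotor activity relative to vehicle-treated animals; ED50 derived from three to six doses, n = 6-18 animals/dose.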

D(4) dopamine receptor = molecular target: T6, D(4) dopamine receptor (Homo sapiens, UniProt P21917); experiment: Binding affinity against human Dopamine receptor D4 in CHO-K1 cells using [3H]spiperone as radioligand; type: cell-based
T6 sequence (P21917 whole entry): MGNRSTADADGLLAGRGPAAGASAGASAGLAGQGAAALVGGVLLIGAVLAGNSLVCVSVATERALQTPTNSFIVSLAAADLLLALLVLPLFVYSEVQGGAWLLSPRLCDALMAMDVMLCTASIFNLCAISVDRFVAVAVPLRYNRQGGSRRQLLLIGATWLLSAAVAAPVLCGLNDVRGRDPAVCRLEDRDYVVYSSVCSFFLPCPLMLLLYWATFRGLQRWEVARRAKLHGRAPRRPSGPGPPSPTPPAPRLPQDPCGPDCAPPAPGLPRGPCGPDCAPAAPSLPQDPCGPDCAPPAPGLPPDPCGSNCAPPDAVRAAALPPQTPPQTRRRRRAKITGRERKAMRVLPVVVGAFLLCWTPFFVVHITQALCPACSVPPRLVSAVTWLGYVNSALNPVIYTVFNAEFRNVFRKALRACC
Summary of the method: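 Human D4.2 receptor expressed in CHO K1 cells; [³H]spiperone 0.2 nM final; nonspecific binding defined with haloperidol 1.0 µM final.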

Monkey = experiment: Compound was tested for inhibition of conditioned avoidance after administering perorally(po) in squirrel monkeys; type: functional; settings: Cebidae, in Saimiri
Rattus norvegicus [11] = experiment: Percent decrease of the firing rate of rat substantia nigra DA neurons at a dose of 2.5 mg/kg ip; type: functional; settings: route intraperitoneal
[12] = molecular target: T4, 5-hydroxytryptamine receptor 1A; experiment: as §3; parameters: species or system Homo sapiens; summary of the method: as §4
Rattus norvegicus [13] = experiment: Percent reversal of the increase on DOPA levels in the striatum of GBL-treated rats at a dose of 10 mg/kg ip; type: functional; settings: route intraperitoneal
Mus musculus [14] = experiment: as §1; type: functional; settings: ip; remark: listed apart in the source
D(2) dopamine receptor [15] = molecular target: T3, D(2) dopamine receptor; experiment: […] Dopamine receptor D2 mitogenesis measured as [3H]thymidine incorporation in CHO p-5 cells expressing human D2 receptors
Summary of the method: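 CHO p-5 cells transfected with human D2L are grown 2 days at 37 °C in medium with 10% calf serum, rinsed, and switched to serum-free medium plus compound in water. After 16-17 h, [³H]thymidine (1 µCi/well) is added for 4 h; cells are harvested onto filters and counted.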

D(3) dopamine receptor = D(3) dopamine receptor (Homo sapiens, UniProt P35462); experiment: Binding affinity against human Dopamine receptor D3 in CHO-K1 cells using [3H]spiperone as radioligand; type: cell-based
D(1A) dopamine receptor [16] = molecular target: T2, D(1A) dopamine receptor; type: cell membranes, Brain, Membrane

T3 sequence (P14416 whole entry): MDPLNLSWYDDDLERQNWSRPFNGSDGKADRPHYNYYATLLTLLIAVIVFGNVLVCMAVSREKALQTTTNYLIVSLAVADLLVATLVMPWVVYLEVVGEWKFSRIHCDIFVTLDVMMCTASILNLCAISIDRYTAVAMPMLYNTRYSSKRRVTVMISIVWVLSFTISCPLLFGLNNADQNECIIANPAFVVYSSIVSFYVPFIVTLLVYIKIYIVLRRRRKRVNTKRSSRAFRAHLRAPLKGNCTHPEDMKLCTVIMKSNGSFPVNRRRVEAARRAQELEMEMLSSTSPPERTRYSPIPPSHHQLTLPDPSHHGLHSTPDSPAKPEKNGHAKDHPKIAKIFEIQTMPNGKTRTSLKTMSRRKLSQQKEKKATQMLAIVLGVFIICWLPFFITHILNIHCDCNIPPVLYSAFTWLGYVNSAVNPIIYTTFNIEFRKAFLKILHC
T1 sequence (P61169 whole entry): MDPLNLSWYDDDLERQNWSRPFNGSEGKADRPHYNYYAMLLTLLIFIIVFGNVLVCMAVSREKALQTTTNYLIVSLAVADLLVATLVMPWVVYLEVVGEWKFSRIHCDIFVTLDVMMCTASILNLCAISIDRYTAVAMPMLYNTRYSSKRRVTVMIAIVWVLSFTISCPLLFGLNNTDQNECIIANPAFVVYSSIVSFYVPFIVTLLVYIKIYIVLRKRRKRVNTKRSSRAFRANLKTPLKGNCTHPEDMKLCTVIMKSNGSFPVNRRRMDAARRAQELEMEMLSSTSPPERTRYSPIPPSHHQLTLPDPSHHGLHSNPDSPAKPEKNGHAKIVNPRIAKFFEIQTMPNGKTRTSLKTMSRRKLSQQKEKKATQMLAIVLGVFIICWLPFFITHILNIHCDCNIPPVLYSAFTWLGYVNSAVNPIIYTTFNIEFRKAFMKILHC
T2 sequence (P18901 whole entry): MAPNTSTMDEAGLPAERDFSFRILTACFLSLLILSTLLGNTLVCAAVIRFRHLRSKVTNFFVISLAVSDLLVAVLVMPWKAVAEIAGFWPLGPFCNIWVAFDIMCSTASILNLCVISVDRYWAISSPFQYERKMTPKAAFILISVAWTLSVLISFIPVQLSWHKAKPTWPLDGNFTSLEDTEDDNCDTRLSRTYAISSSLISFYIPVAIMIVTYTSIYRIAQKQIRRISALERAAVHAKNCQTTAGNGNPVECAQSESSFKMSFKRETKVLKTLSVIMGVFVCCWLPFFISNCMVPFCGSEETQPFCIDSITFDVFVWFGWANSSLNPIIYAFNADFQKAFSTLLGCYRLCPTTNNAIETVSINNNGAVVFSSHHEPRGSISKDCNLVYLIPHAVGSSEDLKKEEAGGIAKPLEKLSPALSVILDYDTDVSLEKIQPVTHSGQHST
D(3) dopamine receptor, sequence (P35462 whole entry): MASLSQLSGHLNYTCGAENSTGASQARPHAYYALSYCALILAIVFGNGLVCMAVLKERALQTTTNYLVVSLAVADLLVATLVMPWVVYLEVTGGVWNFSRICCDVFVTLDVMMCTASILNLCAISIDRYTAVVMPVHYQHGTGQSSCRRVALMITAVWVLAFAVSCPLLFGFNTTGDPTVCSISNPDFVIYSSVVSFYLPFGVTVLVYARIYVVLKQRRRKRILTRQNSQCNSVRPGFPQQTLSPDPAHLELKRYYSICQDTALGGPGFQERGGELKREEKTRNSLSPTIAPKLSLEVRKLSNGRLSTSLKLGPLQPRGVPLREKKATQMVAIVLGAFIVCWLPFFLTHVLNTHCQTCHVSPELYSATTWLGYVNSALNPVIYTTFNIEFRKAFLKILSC

SMILES	ED50 (Mus musculus [1]) [mg/kg]	Ki (D(2) dopamine receptor [2]) [nM]	ED50 (Rattus norvegicus [3]) [mg/kg]	Ki (D(2) dopamine receptor [7]) [nM]	Ki (D(2) dopamine receptor [8]) [nM]	Ki [9] [nM]	ED50 (Rattus norvegicus [10]) [mg/kg]	ED50 (Monkey) [mg/kg]	Decrease (Rattus norvegicus [11]) [%]	ED50 (Mus musculus [14]) [mg/kg]	further results
C(#Cc1cccnc1)CCN1CC=C(c2cccs2)CC1	0.86	255	5								
Fc1ccc(N2CCN(CCC#Cc3cccnc3)CC2)cc1	4.7	1670	4.3								
Nc1ccc(C#CCCN2CC=C(c3ccccc3)CC2)cc1				0.67	48	34.5	2.7	3.8	81		Ki (D(1A) dopamine receptor [4]): > 10000 nM; Max effect (D(2) dopamine receptor [5]): 49%; Ki [6]: > 10000 nM; Ki (D(4) dopamine receptor): 228 nM
C(#Cc1ccccn1)CCN1CC=C(c2ccccc2)CC1		136	15.8								
Nc1cccc(C#CCCN2CC=C(c3ccccc3)CC2)c1	0.68			18	87	107	5.6	9.3	98		Ki [12]: 1550 nM; Max effect (D(2) dopamine receptor [5]): 75%; Decrease (Rattus norvegicus [13]): 42%
C(#Cc1ccc2[nH]ccc2c1)CCN1CC=C(c2ccccc2)CC1		193	5.2							1.2	
C(#Cc1cccnc1)CCN1CCN(c2ccccn2)CC1	2.2		> 30								
Oc1ccc(C#CCCN2CC=C(c3ccccc3)CC2)cc1					54		> 30			1.5	
C(#Cc1ccc2occc2c1)CCN1CC=C(c2ccccc2)CC1		440	10.6							2.5	
C(#Cc1ccncc1)CCN1CC=C(c2ccccc2)CC1		32	4.4	4.1		25.8		11.9	93		Ki [6]: 593 nM; EC50 (D(2) dopamine receptor [15]): 1 nM; Ki (D(3) dopamine receptor): 6.5 nM; Ki (D(4) dopamine receptor): 570 nM
C(#Cc1cccnc1)CCN1CC=C(c2ccccc2)CC1		37	1.4	3.3		14.1		10.1	100		Ki [6]: 555 nM; EC50 (D(2) dopamine receptor [15]): 1.7 nM; Ki (D(3) dopamine receptor): 20 nM; Ki (D(4) dopamine receptor): 681 nM; Ki (D(1A) dopamine receptor [16]): 5000 nM
C(#Cc1ccccc1)CCN1CC=C(c2ccccc2)CC1					284		20.5			9.5	
